Five compounds from ChEMBL document CHEMBL1126988, “Quinolone antibacterials containing the new 7-[3-(1-aminoethyl)-1- pyrrolidinyl] side chain: the effects of the 1-aminoethyl moiety and its stereochemical configurations on potency and in vivo efficacy” (J Med Chem, 1993) can be followed below.

Converted amounts (≈) assume the structure as drawn.

Test [1] deals with Staphylococcus aureus. As to the kind of experiment: Minimum inhibitory concentration was evaluated in vitro against Staphylococcus aureus H 228. Type of test: functional. The gist of the method:
(§1)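 Standard microtitration broth assay against a panel of 10 Gram-positive and Gram-negative organisms. MIC read in µg/mL and averaged over multiple experiments.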

For test [2], the system named is Streptococcus pyogenes. As to the kind of experiment: Compounds were evaluated in vivo for antibacterial activity for mouse protection against Streptococcus pyogenes C 203 after oral administration. The conditions noted are these: for ED50: C 203, po, read-out: PD50. Type of test: functional.
A further test concerns Enterobacter cloacae. Kind of test: Minimum inhibitory concentration in vitro against Enterobacter cloacae MA 2646. Type of test: functional.
The next test concerns Providencia rettgeri. As to the kind of experiment: Minimum inhibitory concentration was evaluated in vitro against Providencia rettgeri M1771. The test is classed as functional. The gist of the method: as §1
For test [3], the system named is Escherichia coli. As to the kind of experiment: Antibacterial activity against Escherichia coli Vogel after oral administration in mouse. The test is classed as functional. The note with it: for ED50: Escherichia coli, po, read-out: PD50.
Test [4] has as its system Escherichia coli. Kind of test: Antibacterial activity in vitro against Escherichia coli Vogel. The test is classed as functional. An outline of the steps: as §1
Test [5] deals with Streptococcus pyogenes. Kind of test: Compounds were evaluated in vivo for antibacterial activity for mouse protection against Streptococcus pyogenes C 203 after subcutaneous administration. The test is classed as functional. The note with it: C 203, sc, read-out: PD50.
For test [6], the system named is Escherichia coli. Kind of test: Antibacterial activity against Escherichia coli Vogel after subcutaneous administration in mouse. The note with it: for ED50: Escherichia coli, sc, read-out: PD50. Type of test: functional.
Test [7] is described as follows: Clonogenic cytotoxicity against hamster V-79 cells. The test is classed as functional, Cricetulus griseus, V79. An outline of the steps:
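Chinese hamster V-79 cells grown overnight, then drug-treated for 3 h at 37 °C. Medium is replaced with fresh medium and cells are incubated 5 days to allow colony formation. IC50 (µg/mL) is the concentration inhibiting colony formation by 50% relative to control.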

In a further test the test system is Streptococcus pneumoniae. As to the kind of experiment: Minimum inhibitory concentration was evaluated in vitro against Streptococcus pneumoniae SV-1. Type of test: functional. An outline of the steps: as §1
In test [8] the test system is Staphylococcus aureus. As to the kind of experiment: Minimum inhibitory concentration was evaluated in vitro against Staphylococcus aureus UC 76. The test is classed as functional. The gist of the method:
as §1

The next test concerns the target DNA gyrase (Escherichia coli, UniProt P0AES4+P0AES6). As to the kind of experiment: Inhibition against DNA gyrase. The test is classed as protein-complex assay.
The next test has as its system Pseudomonas aeruginosa. As to the kind of experiment: Minimum inhibitory concentration was evaluated in vitro against Pseudomonas aeruginosa UI-18. Type of test: functional. The gist of the method:
as §1

The species named for test [9] is Mus musculus. As to the kind of experiment: Compound was evaluated for phototoxicity no-effect dose in mouse. Type of test: functional. An outline of the steps:
(§2)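 Depilated female CD-1 mice, five per dose plus controls. Animals are dosed orally and then exposed daily to UV-A (320–400 nm) for 3 h, for up to 4 days or until a definite positive response. Redness or erythema relative to controls, read 24 h after irradiation, counts as positive. Reported as the highest dose with no effect (mg/kg).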

The subject of test [10] is Streptococcus pyogenes. Kind of test: Compound was evaluated in vivo for antibacterial activity for mouse protection against Streptococcus pyogenes C 203 after subcutaneous administration. The test is classed as functional. The note with it: sc, read-out: PD50.
For test [11], the system named is Enterococcus faecalis. Kind of test: Minimum inhibitory concentration was evaluated in vitro against Enterococcus faecalis MGH-2. Type of test: functional. The gist of the method: as §1
For test [12], the system named is Streptococcus pyogenes. Kind of test: Minimum inhibitory concentration was evaluated in vitro against Streptococcus pyogenes C 203. Type of test: functional. An outline of the steps:
as §1

For another test, the system named is Klebsiella pneumoniae. Kind of test: Minimum inhibitory concentration was evaluated in vitro against Klebsiella pneumoniae MGH2. Type of test: functional. An outline of the steps:
as §1

Test [13] deals with Enterococcus faecalis. Kind of test: Antibacterial activity expressed as Minimum inhibitory concentration was evaluated in vitro against Enterococcus faecalis MGH-2. The test is classed as functional. The gist of the method: as §1
Test [14] has as its system Streptococcus pyogenes. Kind of test: Antibacterial activity measured as mouse protection against Streptococcus pyogenes C 203 after subcutaneous administration. The test is classed as functional. The note with it: for ED50: Streptococcus pyogenes, C 203, sc, read-out: PD50.
Test [15] concerns Streptococcus pyogenes. Kind of test: Antibacterial activity expressed as Minimum inhibitory concentration was evaluated in vitro against Streptococcus pyogenes C 203. Type of test: functional. An outline of the steps: as §1
Test [16] is filed under the species Mus musculus. Kind of test: Compounds were evaluated for phototoxicity no-effect dose in mouse. The test is classed as functional. An outline of the steps: as §2
The species entered for test [17] is Mus musculus. As to the kind of experiment: Compounds was evaluated for phototoxicity no-effect dose in mouse. Type of test: functional. An outline of the steps:
as §2

Setting [18] is: Staphylococcus aureus, read-out: MIC.
[19] abbreviates: Enterobacter cloacae, read-out: MIC.
Where [20] appears, read: Providencia rettgeri, read-out: MIC.
Setting [21] is: Escherichia coli, read-out: MIC.
Setting [22] is: Streptococcus pneumoniae, read-out: MIC.
Setting [23] is: Pseudomonas aeruginosa, read-out: MIC.
Setting [24] is: Klebsiella pneumoniae, read-out: MIC.
Setting [25] is: Enterococcus faecalis, read-out: MIC.

What is called MIC is the lowest concentration found to suppress growth. The term IC50 denotes the point on the concentration scale where inhibition reaches its midpoint. Read a low IC50 as greater potency.

In the case of `CCNCC1CCN(c2c(F)cc3c(=O)c(C(=O)O)cn(C4CC4)c3c2F)C1` (centres undefined) [PD-117558], the MIC in the test with Staphylococcus aureus [1] (setting [18]) stood at 0.025 mg/L (≈ 0.0639 µM); in the test on Enterobacter cloacae (setting [19]), 0.1 mg/L (≈ 0.255 µM); in the test with Providencia rettgeri (setting [20]) it was 0.2 mg/L (≈ 0.511 µM); with Escherichia coli [4] (setting [21]), 0.05 mg/L (≈ 0.128 µM). Moreover, the values for the ED50 in the test with Streptococcus pyogenes [2], in the test on Escherichia coli [3] and in the test on Streptococcus pyogenes [5] were 1 mg/kg, 4 mg/kg and 0.8 mg/kg, respectively.
Take `C[C@@H](N)[C@H]1CCN(c2nc3c(cc2F)c(=O)c(C(=O)O)cn3C2CC2)C1` (mixture of isomers): the figures for the PD50 in the test with Escherichia coli [6], in the test on Streptococcus pyogenes [2] and in the test with Escherichia coli [3] were 0.4 mg/kg, 3 mg/kg and 2 mg/kg, respectively. Further, the minimal inhibitory concentration (MIC) with Staphylococcus aureus [1] was 0.025 mg/L; in the test with Streptococcus pneumoniae, 0.003 mg/L; against Enterobacter cloacae it was 0.05 mg/L; against Staphylococcus aureus [8], 0.003 mg/L; in the test on Providencia rettgeri, 0.1 mg/L; in the test on Pseudomonas aeruginosa, 0.4 mg/L. Further, the MIC against Enterococcus faecalis [11] stood at 0.013 mg/L; against Streptococcus pyogenes [12] it was 0.013 mg/L; against Klebsiella pneumoniae, 0.05 mg/L; against Escherichia coli [4], 0.025 mg/L. Further, the Cytotoxicity in test [7] stood at 33 µg/mL. On DNA gyrase, the half-maximal inhibitory concentration (IC50) was 2.08 µM. Further, in the test filed under Mus musculus [9], the Dose worked out at 30 mg/kg. In the test on Streptococcus pyogenes [10], the ED50 stood at 1 mg/kg.
For `CCn1cc(C(=O)O)c(=O)c2cc(F)c(N3CC[C@@H]([C@@H](C)N)C3)c(F)c21`, the ED50 was found to be 2 mg/kg in the test with Escherichia coli [6], 19 mg/kg with Streptococcus pyogenes [2] (Streptococcus pyogenes), 2 mg/kg in the test on Streptococcus pyogenes [14] and 15 mg/kg with Escherichia coli [3]. For the same compound, the MIC stood at 0.1 mg/L (≈ 0.274 µM) in the test with Staphylococcus aureus [1] (setting [18]); 0.05 mg/L (≈ 0.137 µM) with Streptococcus pneumoniae (setting [22]); 0.1 mg/L (≈ 0.274 µM) with Enterobacter cloacae (setting [19]); 0.025 mg/L (≈ 0.0684 µM) with Staphylococcus aureus [8] (setting [18]); 0.4 mg/L (≈ 1.09 µM) in the test on Providencia rettgeri (setting [20]); 0.1 mg/L (≈ 0.274 µM) with Enterococcus faecalis [13]. Further, the MIC in the test on Pseudomonas aeruginosa (setting [23]) was found to be 1.6 mg/L (≈ 4.38 µM); with Streptococcus pyogenes [12] (Streptococcus pyogenes, read-out: MIC), 0.05 mg/L (≈ 0.137 µM); in the test on Klebsiella pneumoniae (setting [24]), 0.2 mg/L (≈ 0.547 µM); in the test on Escherichia coli [4] (setting [21]), 0.1 mg/L (≈ 0.274 µM).
Take `C[C@@H](N)[C@H]1CCN(c2nc3c(cc2F)c(=O)c(C(=O)O)cn3-c2ccc(F)cc2F)C1` (racemic): the ED50 with Escherichia coli [6], in the test on Streptococcus pyogenes [2] (Streptococcus pyogenes) and with Streptococcus pyogenes [14] was 1 mg/kg each time. Moreover, the MIC stood at 0.006 mg/L (≈ 0.0139 µM) against Streptococcus pyogenes [15]; 0.05 mg/L (≈ 0.116 µM) with Staphylococcus aureus [1] (setting [18]); 0.006 mg/L (≈ 0.0139 µM) in the test on Streptococcus pneumoniae (setting [22]); 0.2 mg/L (≈ 0.463 µM) in the test with Enterobacter cloacae (setting [19]); 0.006 mg/L (≈ 0.0139 µM) in the test on Staphylococcus aureus [8] (setting [18]); 0.4 mg/L (≈ 0.925 µM) in the test with Providencia rettgeri (setting [20]). The minimum inhibitory concentration (MIC) in the test with Pseudomonas aeruginosa (setting [23]) worked out at 0.8 mg/L (≈ 1.85 µM); in the test on Enterococcus faecalis [11] (setting [25]) it was 0.025 mg/L (≈ 0.0578 µM); in the test with Klebsiella pneumoniae (setting [24]), 0.2 mg/L (≈ 0.463 µM); in the test with Escherichia coli [4] (setting [21]) it was 0.1 mg/L (≈ 0.231 µM). In test [7], this compound displayed a Cytotoxicity of 280 µg/mL. Also, the Dose in the test listed under Mus musculus [16] was above 100 mg/kg. In addition, on DNA gyrase, the concentration for half-maximal inhibition (IC50) was 1.16 µM. In the test with Escherichia coli [3], this compound returned a PD50 of 3 mg/kg.
In the case of `CN[C@@H](C)[C@@H]1CCN(c2nc3c(cc2F)c(=O)c(C(=O)O)cn3C2CC2)C1` (mixture of isomers), the MIC with Staphylococcus aureus [1] (setting [18]) is 0.1 mg/L; in the test with Streptococcus pneumoniae it was 0.013 mg/L; in the test with Enterobacter cloacae (setting [19]), 0.1 mg/L; against Staphylococcus aureus [8], 0.013 mg/L; with Providencia rettgeri (setting [20]), 0.4 mg/L; in the test with Pseudomonas aeruginosa (setting [23]), 1.6 mg/L. Moreover, the MIC in the test with Enterococcus faecalis [11] (setting [25]) was found to be 0.1 mg/L; against Streptococcus pyogenes [12], 0.025 mg/L; with Klebsiella pneumoniae (setting [24]) it was 0.2 mg/L; in the test with Escherichia coli [4] (setting [21]), 0.1 mg/L. Moreover, the Cytotoxicity in test [7] is 130 µg/mL. For the same compound, the PD50 in the test with Streptococcus pyogenes [2] and in the test on Streptococcus pyogenes [14] was 2 mg/kg throughout. Further, the Dose in the test listed under Mus musculus [17] is 18 mg/kg.
